Data set [1] can be described thus: Cytotoxicity against human TE1 cells assessed as growth inhibition after 72 hrs by CCK8 assay. Type of data set: functional, cell-based, TE-1. The following applies: Homo sapiens, TE-1, 72 h; read-out: IC50. The essentials: (§1)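 Exponentially growing cells were trypsinized and seeded at 2 × 10^4 cells/mL (100 µL/well). After 24 h, medium was replaced with compound at 0.5–256 µM (twofold steps). Plates were incubated 72 h at 37 °C, 5% CO2, then with CCK-8 for 4 h. A450 was read. Three independent runs; IC50 given as mean and SD.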

The nature of data set [2]: Cytotoxicity against human MCF7 cells assessed as growth inhibition after 72 hrs by CCK8 assay. Type of data set: functional, cell-based. The following applies: Homo sapiens, MCF7, 72 h; read-out: IC50. The essentials: as §1
Data set [3] in a line: Cytotoxicity against human SW780 cells assessed as growth inhibition after 72 hrs by CCK8 assay. Type of data set: functional, cell-based. The following applies: Homo sapiens, SW780, 72 h; read-out: IC50. In outline:
as §1

Data set [4] is described as follows: Cytotoxicity against human MGC803 cells assessed as growth inhibition after 72 hrs by CCK8 assay. Type of data set: functional, cell-based, MGC-803. The following applies: Homo sapiens, MGC-803, 72 h; read-out: IC50. In outline:
as §1

Data set [5] can be described thus: Cytotoxicity against human HL-7702 cells assessed as growth inhibition after 72 hrs by CCK8 assay. Type of data set: toxicity, cell-based, L02. The note with it: human, HL-7702 cells. The essentials: as §1
Data set [6] can be described thus: Cytotoxicity against human GES-1 cells assessed as growth inhibition after 72 hrs by CCK8 assay. Type of data set: toxicity, cell-based, GES1. The note with it: human, GES-1 cells. In outline:
as §1

The structures appear in SMILES notation.

Regarding `O=C1C(=O)N(Cc2cn(CC(=O)N3CCCC3)nn2)c2c(Cl)ccc(Cl)c21`, the IC50 in data set [1] was 51.6 µM; in data set [2], 62.4 µM; in data set [3] it was 48.2 µM; in data set [4] it was 14.8 µM. The IC50 at 72 h was more than 128 µM in data set [5] and 88.7 µM in data set [6].
Regarding `O=C(Cn1cc(CN2C(=O)C(=O)c3c(Cl)ccc(Cl)c32)nn1)NC1CCCCC1`, the IC50 in data set [1] amounted to 25.2 µM; in data set [2] it was 51.8 µM; in data set [3], 93.3 µM; in data set [4] it was 17.4 µM. For the same compound, the results for the IC50 at 72 h in data set [5] and in data set [6] were 83.9 µM and 47.4 µM, respectively.

The record behind these values is ChEMBL document CHEMBL3875153, “Design and synthesis of isatin/triazole conjugates that induce apoptosis and inhibit migration of MGC-803 cells” (Eur J Med Chem, 2016).
